We go through three substances from PMC6076386 (Biochemistry, 2017).

pKd: −log10 of the molar value. “Also recorded” adds a separate entry of the source.

In one assay the test system is thrombin ABE I. The following applies: cited from earlier work.
Assay [1] addresses Wild Type PPACK-IIa (human plasma thrombin), ABE I (Homo sapiens, UniProt P00734). In words: 2D 1H-15N HSQC NMR titration, wild-type PPACK-thrombin. The format is binding. The following applies: native PAR3 sequence, 15N-D54 and 15N-F47, PPACK-IIa; pH 6.5, 25 °C. The method, boiled down:
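Human plasma thrombin blocked with PPACK (4:1 inhibitor:enzyme, 37 °C, 30 min), buffer-exchanged into 25 mM H₃PO₄, 150 mM NaCl, 0.2 mM EDTA, 10% D₂O, pH 6.5, 25 °C. ¹⁵N-labeled PAR3(44–56) held at 50 μM while thrombin (starting 210 μM) was serially diluted, spanning 4:1 to 0.1:1 ratios. Chemical-shift changes were fitted with a ligand-normalized quadratic for K_D. At least triplicate; Monte-Carlo errors assumed 10% dilution error.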

Assay [2] deals with thrombin ABE I region 65–84. The following applies: cited from earlier work.
The target of a further assay is PAR3 (Homo sapiens) (UniProt O00254). Kind of assay: fluorescence titration. The following applies: cited from earlier work.

In the case of “PAR3 (^44Q N T ^15F E E F P L S ^15D I E[56]) [PAR3 (44–56)]”, the “binding by X-ray crystallography” value in the assay on thrombin ABE I is listed as “confirmed to bind in a specific manner to thrombin ABE I”. In addition, in assay [1], the “binding affinity by 15N-HSQC NMR titration” value is on record as “binding affinities could not be determined; also recorded: bound too tightly to thrombin”. In addition, the HDX-MS binding region entry in assay [2] is “both bind to the thrombin ABE I region 65–84”.

Broadly, the pKd is the negative decadic logarithm of the Kd, by convention in mol/L. With Thrombin (from UniProt P00734), the negative logarithm of the Kd (pKd) with PAR3 (Homo sapiens) was 5.70.

For the substance hirudin [reference compound], the HDX-MS binding region result in assay [2] was “both bind to the thrombin ABE I region 65–84”.
